Assay outcomes as filed in PubChem.
MT stabilize HCS – stabilizes microtubules in HeLa cells | HeLa tubulin immunostaining HCS, 24 h; share of cells brighter than vehicle mean+2SD | % tubulin-high responders, % at 10 µM | 200,000 compounds, 0.83% hits;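 active = plate Z-score above 3 for both tubulin-high and condensed-nucleus cell shares, with cell loss under 80%, at 10 µM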;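 note: anti alpha tubulin signal scored within the nucleus-defined area of each cell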
Dynein transport – dynein cargo transport inhibition; 3617.4 mouse cells, GR-EGFP nuclear translocation imaging; test concentration mostly 20 µM; stimulated with dexamethasone, 1 µM; stronger effect = lower value; z-score, hits read low; 220,000 compounds, 0.47% hits; AID 1381;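 active = plate z-score of nuclear minus cytoplasmic receptor signal below a set negative limit, without overly bright fluorescence or cell loss, cut at about -3.5 in these data, passing the limit was not always enough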;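 note: z-score of nuclear minus cytoplasmic ring GR-EGFP intensity difference per well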
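Buffer or medium: Induction medium lacking tetracycline, stripped serum | Also added: Dexamethasone agonist, 1.0 µM final, for 30 min | Timing: 48 h induction, 1 h compound, 30 min dex at 37 °C | Detection: Formaldehyde fixation, Hoechst nuclear stain, 10x automated fluorescence imaging | Measure: Nuclear versus cytoplasmic GR-EGFP signal, averaged per well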
HSV replic up – HSV replication enhancement. AID 1956. HSV replication augmentation in cells, fold increase. 220,000 compounds, 0.005% hits. maximum fold increase; in the data active = maximum fold increase above about 1.5; tested in PC3 cells
b-catenin transl – beta-catenin nuclear translocation modulation; nuclear translocation activity, % at 5 µM; AID 1665; HeLa beta-catenin nuclear translocation, immunofluorescence imaging; 190,000 compounds, 0.3% hits;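 active = nuclear translocation activity above 50% at 5 µM, with a well cell count of 50 or more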;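 note: per-cell ratio of nuclear to cytoplasmic median beta-catenin stain intensity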
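Assay system: human HeLa cells, native beta-catenin; doses: 5 µM primary, 0.02–20 µM confirmation; incubation: compound treatment 24 h, 37°C, 5% CO2; technique: fluorescence imaging of beta-catenin antibody stain plus DAPI; measure: % activation, nuclear-to-cytoplasmic median beta-catenin signal ratio per cell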
Lmaj promast – Leishmania major promastigote growth inhibition. AID 1063. Leishmania major promastigotes, resazurin fluorescence viability. 200,000 compounds, 9% hits. inhibition, % at 10 µM; in the data active = inhibition above about 50%;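 note: promastigotes grown with compound for 44 hours at 28 °C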
Hits are given with their value; . = inactive; / = no result given. In the library only some 8.9% were active in any assay of this set; here they are far more common.

SMILES | MT stabilize HCS | Dynein transport | HSV replic up | b-catenin transl | Lmaj promast
COc1ccc(C2(C(=O)Nc3ccc(S(N)(=O)=O)cc3)CCCC2)cc1 | . | . | . | . | .
Cc1cc(-c2ccccc2)nc(SC(C(=O)O)c2ccccc2)n1 (centres undefined) | . | . | . | . | .
COc1cccc(CN2CCN(Cc3cc(OC)c(OC)cc3[N+](=O)[O-])CC2)c1 | . | . | . | . | 60
Cc1c(Cl)cccc1NC(=S)NC1CC1 | . | . | . | / | 82
COC(=O)Nc1ccc(S(=O)(=O)N2CCCCC2)cc1 | . | . | . | / | .
Cc1ccc(NS(=O)(=O)c2ccc(N3CCN(c4ccc(O)cc4)CC3)c([N+](=O)[O-])c2)c(C)c1 | . | . | . | . | 98
N#Cc1ccsc1NC(=O)CN1CCOCC1 | / | . | . | . | /
CC1CCN(C(=O)COC(=O)c2ccc(Br)o2)CC1 | . | . | . | / | .
COc1cc(SC)ccc1C(=O)Nc1c(Cl)cncc1Cl | . | . | . | . | 95.4
Cc1ccc(C(C[N+](=O)[O-])c2c(N)n(C)c(=O)n(C)c2=O)cc1 (centres undefined) | / | . | . | . | /
COc1cccc(/C=C/C(=O)OCC(=O)Nc2ccc(S(=O)(=O)N3CCCC3)cc2)c1 | . | . | . | / | 68.2
COc1ccccc1C(c1nnnn1Cc1ccco1)N1CCN(c2cccc(C)c2C)CC1 (centres undefined) | . | . | . | . | 74.2
C=CCn1c(SCc2nc3cc(C(=O)OC)ccc3c(=O)[nH]2)nc2sc(CC)cc2c1=O | . | . | . | . | 59
COc1ccc(C)cc1NC(=S)NC(C)c1ccc(OC)c(OC)c1 (centres undefined) | . | . | . | . | 54
COc1ccc(OC)c(C2C(C(=O)c3ccccc3)=C(C)Nc3nc4ccccc4n32)c1 (centres undefined) | . | . | / | . | 79
Cc1ccc(Nc2nnc(SCC(=O)Nc3cccnc3Cl)s2)cc1C | . | . | . | . | 83
COc1ccc(O)c(-c2cc(-c3cccc(Br)c3)n[nH]2)c1 | . | . | / | . | .
COc1ccc(CC2(CO)CCN(Cc3cnn(-c4ccccc4)c3)CC2)cc1 | . | . | . | . | 86.8
COc1ccc(NC(=O)CSc2nc3ccccc3c(=O)n2Cc2cccs2)c(OC)c1 | . | . | . | . | .
Cc1ccc(OCC(=O)Nc2ccc3c(c2)OCO3)c([N+](=O)[O-])n1 | . | . | . | / | 55
Nc1nc2c(F)c(F)c(F)cc2s1 | . | . | . | . | .
CC1CN(S(=O)(=O)c2cccc(-c3csc(-c4ccccc4)n3)c2)CC(C)O1 (centres undefined) | . | . | . | . | 97
COc1ccccc1-c1nc(-c2cccc(C)c2)no1 | . | . | . | . | .
Cc1cc(-c2n[nH]c(=S)n2/N=C/c2cc([N+](=O)[O-])ccc2Cl)n[nH]1 | . | . | . | . | 84
CNC(=O)CN(c1cc(OCCOC)c(Cl)cc1Cl)S(=O)(=O)c1ccc(OC)cc1 | 15.8 | . | / | . | .
SMILES | MT stabilize HCS | Dynein transport | HSV replic up | b-catenin transl | Lmaj promast
COc1ccc(Nc2nc(C)nc3sc4c(c23)CCC4)cc1O | 21 | . | . | . | .
COc1ccc(/C=N/NC(=O)c2cccnc2)cc1Cn1nc([N+](=O)[O-])c(Br)c1C | 26.9 | . | . | . | .
Cc1cc(Cl)c(S(=O)(=O)Nc2cccc(O)c2)cc1OCC(N)=O | . | . | . | . | 53.2
OCC1(Cc2ccccc2)CCN(C2CCN(c3ccc(F)c(F)c3)CC2)CC1 | . | . | . | . | 98
O=C(NC(=S)Nc1ccc(N2CCOCC2)c(Cl)c1)c1cccs1 | . | . | . | . | .
CC(C)c1cc(O)c(-c2ccccc2)c(=O)n1-c1ccc(Cl)cc1 | / | . | . | . | /
Cn1c(N=Nc2ccc(N3CCOCC3)cc2)[n+](C)c2ccccc21 | . | . | . | . | 100.4
Cc1ccc(C(=O)Nc2cccc([N+](=O)[O-])c2)cc1S(=O)(=O)Nc1ccc(NC(=O)c2ccccc2)cc1 | . | . | . | . | 62
CCOC(=O)O[C@]1(C(=O)OCCl)CC[C@H]2[C@@H]3CCC4=CC(=O)C=C[C@]4(C)[C@H]3[C@@H](O)C[C@@]21C | / | / | . | / | /
Cc1ccc(NC(=O)NCC2CCN(Cc3cccc(Cl)c3)CC2)cc1Cl | . | . | . | . | 87.1
O=C(c1ccc(Cl)cc1)C1CCCN(Cc2cccn2-c2ccccn2)C1 (centres undefined) | . | . | . | . | .
Cn1c(-c2ccc3c(c2)OCO3)cnc1NCc1ccc(Cl)cc1 | . | . | . | . | 92
O=C1CC(c2ccco2)Cc2nc(Nc3ccc(F)cc3)ncc21 (centres undefined) | . | . | . | . | .
CC(C)n1cc(NC(=O)c2cc(-c3ccccc3)on2)cn1 | 28.3 | . | . | / | .
C=CCOc1c(Cl)cc(CNc2ccc(C)c(Cl)c2)cc1OC | 18 | . | . | 146 | .
C=CCOc1c(Cl)cc(CNc2ccc(N(C)C)cc2)cc1OC | 32 | . | . | . | 101
O=C(CSc1ccccn1)Nc1cccc([N+](=O)[O-])c1 | . | . | . | . | .
Cc1nn(-c2ccccc2)c(C)c1/C=C/C(=O)OC(C)C(=O)Nc1ncc(Cl)cc1Cl (centres undefined) | . | . | . | . | .
NS(=O)(=O)c1ccc(NC(=S)NCCc2ccccc2)cc1 | . | . | . | . | .
COc1ccc(-c2cc(-c3cc(F)ccc3O)[nH]n2)cc1OC | . | . | . | . | .
CCOC(=O)c1c(-c2ccc(OC)cc2)csc1NC(=O)CCN1C(=O)c2ccccc2C1=O | . | . | . | . | .
COc1ccccc1NC(=O)N1CCN(Cc2ccc3c(c2)OCO3)CC1 | / | . | . | . | /
COc1ccc(/C=C(/NC(=O)/C=C/c2ccccc2)C(=O)O)cc1 | . | . | . | . | .
COC(=O)c1ccc(NC(=O)CN(Cc2ccc(Cl)cc2)S(C)(=O)=O)cc1 | . | . | . | . | 100
CCn1c(NC(=S)Nc2ccccc2)nc2ccccc21 | . | . | . | . | 84.3
SMILES | MT stabilize HCS | Dynein transport | HSV replic up | b-catenin transl | Lmaj promast
Clc1ccc(-c2nnc(-c3ccccc3)c(N3CCSCC3)n2)cc1 | . | . | . | . | .
Cc1ccsc1C(=O)C1CCCN(Cc2cccn2-c2ccc(Cl)cn2)C1 (centres undefined) | . | . | . | . | 94.3
CCOc1ccc(NC(=O)CSc2nc3ccccc3c(=O)n2CCCC(=O)N2CCCC2)cc1 | . | . | . | . | .
COc1ccccc1N(C)S(=O)(=O)c1ccc(C(=O)Nc2ccc3nc(C)sc3c2)cc1 | . | . | . | . | 100
CCOC(=O)c1nc2sc(C)c(C)c2c(=O)[nH]1 | . | . | . | / | .
O=[N+]([O-])c1cc(S(=O)(=O)N2CCCC2)ccc1NCCc1ccccc1 | . | . | . | / | 58
COc1ccc(C2SCC(=O)N2c2nc3ccccc3s2)cc1 (centres undefined) | . | . | . | . | .
O=C(NCCN1CCOCC1)c1ccc2c(c1)N(Cc1ccccc1F)C(=O)c1ccccc1S2 | . | . | . | . | 100
CCOC(=O)Cn1c(=N)n(CCOc2ccc(OC)cc2)c2ccccc21 | . | . | . | . | .
